# Experimental data: ChEMBL document CHEMBL3044709, “Antimicrobial furostanol saponins from the seeds of Capsicum annuum L. var. acuminatum” (2002)
# Legend:
# Type in all cases: functional
# Bacillus subtilis = test: Antimicrobial activity against Bacillus subtilis DSM 345 after 48 hr by agar dilution method; details: DSM 345, 48 h
# Method in brief: (§1)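 Agar dilution on standard plate count agar: 0.5 mL of a 2-fold serial dilution of sample mixed into 9.5 mL medium, poured into Petri dishes, organism streaked on the surface. Incubated at 28 °C (36 and 48 h). MIC is the lowest tested concentration with no visible growth.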
# Staphylococcus aureus = test: Antimicrobial activity against Staphylococcus aureus subsp. aureus DSM 346 after 48 hr by agar dilution method; details: DSM 346, 48 h; method in brief: as §1
# Saccharomyces cerevisiae [1] = test: Antimicrobial activity against Saccharomyces cerevisiae Diproval 7070 after 48 hr by agar dilution method; details: Diproval 7070, 48 h
# Method in brief: (§2)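 Yeast peptone dextrose agar plates, each holding a 2-fold serial dilution of sample (0.5 mL into 9.5 mL medium). Yeast streaked onto the plates and incubated at 28 °C, read at 36 and 48 h. MIC is the lowest concentration tested showing no growth.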
# Hanseniaspora vineae = test: Antimicrobial activity against Hanseniaspora vineae CBS 2171 after 48 hr by agar dilution method; details: CBS 2171, 48 h; method in brief: as §2
# [2] = test system: Staphylococcus epidermidis; test: Antimicrobial activity against Staphylococcus epidermidis DSM 1798 after 48 hr by agar dilution method; details: DSM 1798, 48 h; method in brief: as §1
# Hanseniaspora uvarum [3] = test: Antimicrobial activity against Hanseniaspora uvarum AP23 after 48 hr by agar dilution method; details: Distaam AP23, 48 h; method in brief: as §2
# Bacillus licheniformis = test: Antimicrobial activity against Bacillus licheniformis DSM 13=ATCC 14580 after 48 hr by agar dilution method; details: DSM 13 = ATCC 14580, 48 h; method in brief: as §1
# Micrococcus luteus = test: Antimicrobial activity against Micrococcus luteus DSM 348 after 48 hr by agar dilution method; details: DSM 348, 48 h; method in brief: as §1
# Stutzerimonas stutzeri = test: Antimicrobial activity against Pseudomonas stutzeri ATCC 962 after 48 hr by agar dilution method; details: ATCC 962, 48 h; method in brief: as §1
# Trichoderma viride = test: Antimicrobial activity against Hypocrea rufa ATCC 28020 after 48 hr by agar dilution method; details: ATCC 28020, 48 h
# Method in brief: (§3)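 Fungi tested by agar dilution in malt agar. Serial 2-fold sample dilutions (0.5 mL) were mixed with 9.5 mL medium and plated, then streaked with the organism. Incubation at 28 °C for 36 and 48 h. MIC is the lowest tested concentration without growth.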
# Saccharomyces cerevisiae [4] = test: Antimicrobial activity against Saccharomyces cerevisiae Diproval 404 after 48 hr by agar dilution method; details: Diproval 404, 48 h; method in brief: as §2
# Penicillium expansum = test: Antimicrobial activity against Penicillium expansum ATCC 7861 after 48 hr by agar dilution method; details: ATCC 7861, 48 h; method in brief: as §3
# Rhizopus arrhizus = test: Antimicrobial activity against Rhizopus oryzae ATCC 56536 after 48 hr by agar dilution method; details: ATCC 56536, 48 h; method in brief: as §3
# Saccharomyces cerevisiae [5] = test: Antimicrobial activity against Saccharomyces cerevisiae Diproval 9109 after 48 hr by agar dilution method; details: Diproval 9109, 48 h; method in brief: as §2
# Hanseniaspora osmophila = test: Antimicrobial activity against Hanseniaspora osmophila CBS 313 after 48 hr by agar dilution method; details: CBS 313, 48 h; method in brief: as §2
# [6] = test system: Hanseniaspora guilliermondii; test: Antimicrobial activity against Hanseniaspora guilliermondii CBS 465 after 48 hr by agar dilution method; details: CBS 465, 48 h; method in brief: as §2
# Aspergillus flavus = test: Antimicrobial activity against Aspergillus flavus ATCC 11655 after 48 hr by agar dilution method; details: ATCC 11655, 48 h; method in brief: as §3
# Bacillus cereus = test: Antimicrobial activity against Bacillus cereus DSM 345 after 48 hr by agar dilution method; details: DSM 345, 48 h; method in brief: as §1
# Escherichia coli [7] = test: Antimicrobial activity against Escherichia coli ATCC 35346 after 48 hr by agar dilution method; details: ATCC 35346, 48 h; method in brief: as §1
# Lacticaseibacillus casei = test: Antimicrobial activity against Lactobacillus casei DSM 20011 after 48 hr by agar dilution method; details: DSM 20011, 48 h; method in brief: as §1
# Enterococcus faecalis = test: Antimicrobial activity against Enterococcus faecalis DSM 2570 after 48 hr by agar dilution method; details: DSM 2570, 48 h; method in brief: as §1
# Saccharomyces cerevisiae [8] = test: Antimicrobial activity against Saccharomyces cerevisiae Diproval 6073 after 48 hr by agar dilution method; details: Diproval 6073, 48 h; method in brief: as §2
# Aspergillus fumigatus = test: Antimicrobial activity against Aspergillus fumigatus ATCC 1028 after 48 hr by agar dilution method; details: ATCC 1028, 48 h; method in brief: as §3
# Aspergillus niger = test: Antimicrobial activity against Aspergillus niger ATCC 1040 after 48 hr by agar dilution method; details: ATCC 1040, 48 h; method in brief: as §3
# [9] = test system: Schizosaccharomyces pombe; test: Antimicrobial activity against Schizosaccharomyces pombe Diproval 106 after 48 hr by agar dilution method; details: Diproval 106, 48 h; method in brief: as §2
# Saccharomyces cerevisiae [10] = test: Antimicrobial activity against Saccharomyces cerevisiae Diproval 2439 after 48 hr by agar dilution method; details: Diproval 2439, 48 h; method in brief: as §2
# Escherichia coli [11] = test: Antimicrobial activity against Escherichia coli DSM 682 after 48 hr by agar dilution method; details: DSM 682, 48 h; method in brief: as §1
# Saccharomycodes ludwigii = test: Antimicrobial activity against Saccharomycodes ludwigii Diproval 120 after 48 hr by agar dilution method; details: Diproval 120, 48 h; method in brief: as §2
# Candida albicans = test: Antimicrobial activity against Candida albicans CBS 562 after 48 hr by agar dilution method; details: CBS 562, 48 h; method in brief: as §2
# Setophoma terrestris = test: Antimicrobial activity against Setophoma terrestris ATCC 11321 after 48 hr by agar dilution method; details: ATCC 11321, 48 h; method in brief: as §3
# [12] = test system: Limosilactobacillus fermentum; test: Antimicrobial activity against Lactobacillus fermentum DSM 20052 after 48 hr by agar dilution method; details: DSM 20052, 48 h; method in brief: as §1
# [13] = test system: Lactiplantibacillus plantarum; test: Antimicrobial activity against Lactobacillus plantarum DSM 20174 after 48 hr by agar dilution method; details: DSM 20174, 48 h; method in brief: as §1
# Saccharomyces cerevisiae [14] = test: Antimicrobial activity against Saccharomyces cerevisiae Diproval 8167 after 48 hr by agar dilution method; details: Diproval 8167, 48 h; method in brief: as §2
# Hanseniaspora uvarum [15] = test: Antimicrobial activity against Hanseniaspora uvarum CBS 314 after 48 hr by agar dilution method; details: CBS 314, 48 h; method in brief: as §2
# Pseudomonas aeruginosa = test: Antimicrobial activity against Pseudomonas aeruginosa DSM 1117 after 48 hr by agar dilution method; details: DSM 1117, 48 h; method in brief: as §1
# [16] = test system: Lacticaseibacillus rhamnosus; test: Antimicrobial activity against Lactobacillus rhamnosus DSM 20021 after 48 hr by agar dilution method; details: DSM 20021, 48 h; method in brief: as §1
structure (smiles),measurement,setting,value
COC1(CC[C@@H](C)CO[C@@H]2O[C@H](CO)[C@@H](O)[C@H](O)[C@H]2O)O[C@H]2C[C@H]3[C@@H]4CC[C@H]5C[C@@H](O[C@@H]6O[C@H](CO)[C@H](O[C@@H]7O[C@H](CO)[C@@H](O)[C@H](O[C@@H]8O[C@H](CO)[C@@H](O)[C@H](O)[C@H]8O)[C@H]7O[C@@H]7O[C@H](CO)[C@@H](O)[C@H](O[C@@H]8O[C@H](CO)[C@@H](O)[C@H](O)[C@H]8O)[C@H]7O)[C@H](O)[C@H]6O)CC[C@]5(C)[C@H]4CC[C@]3(C)[C@H]2[C@@H]1C (stereo partly specified) [22-O-METHYLCAPSICOSIDE G],MIC,Bacillus subtilis,> 1000 µg/mL
same,MIC,Staphylococcus aureus,> 1000 µg/mL
same,MIC,Saccharomyces cerevisiae [1],25 µg/mL
same,MIC,Hanseniaspora vineae,12.5 µg/mL
same,MIC,[2],> 1000 µg/mL
same,MIC,Hanseniaspora uvarum [3],12.5 µg/mL
same,MIC,Bacillus licheniformis,> 1000 µg/mL
same,MIC,Micrococcus luteus,> 1000 µg/mL
same,MIC,Stutzerimonas stutzeri,> 1000 µg/mL
same,MIC,Trichoderma viride,250 µg/mL
same,MIC,Saccharomyces cerevisiae [4],25 µg/mL
same,MIC,Penicillium expansum,500 µg/mL
same,MIC,Rhizopus arrhizus,125 µg/mL
same,MIC,Saccharomyces cerevisiae [5],25 µg/mL
same,MIC,Hanseniaspora osmophila,25 µg/mL
same,MIC,[6],12.5 µg/mL
same,MIC,Aspergillus flavus,> 1000 µg/mL
same,MIC,Bacillus cereus,1000 µg/mL
same,MIC,Escherichia coli [7],1000 µg/mL
same,MIC,Lacticaseibacillus casei,1000 µg/mL
same,MIC,Enterococcus faecalis,> 1000 µg/mL
same,MIC,Saccharomyces cerevisiae [8],25 µg/mL
same,MIC,Aspergillus fumigatus,> 1000 µg/mL
same,MIC,Aspergillus niger,> 1000 µg/mL
same,MIC,[9],25 µg/mL
same,MIC,Saccharomyces cerevisiae [10],25 µg/mL
same,MIC,Escherichia coli [11],1000 µg/mL
same,MIC,Saccharomycodes ludwigii,12.5 µg/mL
same,MIC,Candida albicans,25 µg/mL
same,MIC,Setophoma terrestris,250 µg/mL
same,MIC,[12],1000 µg/mL
same,MIC,[13],1000 µg/mL
same,MIC,Saccharomyces cerevisiae [14],25 µg/mL
same,MIC,Hanseniaspora uvarum [15],12.5 µg/mL
same,MIC,Pseudomonas aeruginosa,> 1000 µg/mL
same,MIC,[16],1000 µg/mL
